Assay results: ChEMBL document CHEMBL3108746, “Novel symmetrical ureas as modulators of protein arginine methyl transferases” (Bioorg Med Chem, 2013)
Calls of active or inactive are those of the source. No cut-off for these calls is given here.

How the values were obtained:
LAPC4 = assay: Cytotoxicity against human LAPC4 cells after 7 days by Alamar blue staining method; format: functional, cell-based; conditions: for IC50: LAPC4, 168 h
Method in brief: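 LAPC-4 cells seeded at 4000 cells/well in medium with 2 mM L-glutamine. After 1 day, treated with 1 nM R1881 plus a range of compound concentrations. Cell number read 7 days later by Alamar Blue staining on a luminometer.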

[1] = biological target: Protein arginine N-methyltransferase 5 (Homo sapiens) (UniProt O14744); assay: Residual activity of recombinant human PRMT5 expressed in Sf9 cells using histone H4 peptide as substrate at 100 uM by chemiluminescence assay
Chain of Protein arginine N-methyltransferase 5 (Homo sapiens) (O14744 whole entry): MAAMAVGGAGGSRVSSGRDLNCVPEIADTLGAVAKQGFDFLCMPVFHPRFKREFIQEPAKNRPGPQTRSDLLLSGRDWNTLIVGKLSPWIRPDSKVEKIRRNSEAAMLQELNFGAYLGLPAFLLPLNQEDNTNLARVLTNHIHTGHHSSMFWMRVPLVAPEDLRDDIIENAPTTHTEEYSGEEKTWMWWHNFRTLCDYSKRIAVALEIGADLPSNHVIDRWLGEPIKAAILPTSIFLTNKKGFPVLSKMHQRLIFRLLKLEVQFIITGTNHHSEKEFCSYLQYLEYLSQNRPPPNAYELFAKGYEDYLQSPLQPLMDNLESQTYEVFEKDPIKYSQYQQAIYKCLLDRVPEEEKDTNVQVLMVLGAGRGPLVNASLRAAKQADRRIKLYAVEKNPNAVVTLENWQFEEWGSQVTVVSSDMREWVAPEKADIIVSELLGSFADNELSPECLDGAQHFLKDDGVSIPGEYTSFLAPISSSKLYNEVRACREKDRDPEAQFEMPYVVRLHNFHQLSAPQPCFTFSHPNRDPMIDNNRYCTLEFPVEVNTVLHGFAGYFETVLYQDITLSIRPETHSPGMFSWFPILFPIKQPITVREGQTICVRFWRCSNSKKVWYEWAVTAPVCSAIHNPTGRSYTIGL

VCaP [2] = assay: Cytotoxicity against human VCaP cells after 7 days by Alamar blue staining method; format: functional, cell-based
Method in brief: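 VCaP cells seeded at 16,000 cells/well in phenol-red DMEM with 10% cFCS. After 1 day, treated with 0.1 nM R1881 plus a range of compound concentrations. Cell number read 7 days later by Alamar Blue staining on a luminometer.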

[3] = biological target: T1, Protein arginine N-methyltransferase 1 (Homo sapiens, UniProt Q99873); assay: Inhibition of recombinant human PRMT1 expressed in Escherichia coli using histone H4 peptide as substrate by chemiluminescence assay
Target sequence in this assay (Q99873 whole entry): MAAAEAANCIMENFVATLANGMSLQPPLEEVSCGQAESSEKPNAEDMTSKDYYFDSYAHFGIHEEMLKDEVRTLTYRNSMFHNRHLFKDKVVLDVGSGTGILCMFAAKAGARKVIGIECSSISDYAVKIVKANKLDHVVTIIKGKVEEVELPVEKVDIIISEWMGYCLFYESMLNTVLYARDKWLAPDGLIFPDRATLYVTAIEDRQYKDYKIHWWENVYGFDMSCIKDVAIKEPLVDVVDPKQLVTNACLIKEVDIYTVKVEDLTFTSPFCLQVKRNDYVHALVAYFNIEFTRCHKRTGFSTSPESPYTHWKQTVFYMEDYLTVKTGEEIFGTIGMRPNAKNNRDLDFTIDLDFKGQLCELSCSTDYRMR

VCaP [4] = assay: Inhibition of AR gene expression in R1881-stimulated human VCaP cells at 1.56 to 100 uM by RT-PCR analysis; format: functional, cell-based
Method in brief: (§1)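 VCaP cells treated with androgen alone or with increasing compound concentrations. Transcript levels measured by real-time PCR with gene-specific fluorogenic probes and normalized to human cyclophilin A. Values are means of independent triplicates.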

[5] = biological target: T1, Protein arginine N-methyltransferase 1; assay: Inhibition of PRMT1-mediated FKBP5 gene expression in R1881-stimulated human VCaP cells by RT-PCR analysis; format: cell-based; method in brief: as §1
Target sequence in this assay (Q99873 whole entry, looked up): as the sequence (Q99873 whole entry) above

[6] = biological target: T1, Protein arginine N-methyltransferase 1; assay: Inhibition of PRMT1-mediated TMPRSS2 gene expression in R1881-stimulated human VCaP cells by RT-PCR analysis; format: cell-based; method in brief: as §1
Target sequence in this assay (Q99873 whole entry, looked up): as the sequence (Q99873 whole entry) above

[7] = biological target: T1, Protein arginine N-methyltransferase 1; assay: Inhibition of PRMT1-mediated KLK2 gene expression in R1881-stimulated human VCaP cells at 1.56 to 100 uM by RT-PCR analysis; format: cell-based; method in brief: as §1
Target sequence in this assay (Q99873 whole entry, looked up): as the sequence (Q99873 whole entry) above

VCaP [8] = assay: Inhibition of PRMT1 gene expression in androgen-stimulated human VCaP cells by RT-PCR analysis; format: functional, cell-based; method in brief: as §1
[9] = biological target: Protein arginine N-methyltransferase 5 (Homo sapiens) (UniProt O14744); assay: Inhibition of recombinant human PRMT5 expressed in Sf9 cells using histone H4 peptide as substrate by chemiluminescence assay
Method in brief: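 Purified recombinant human PRMT5 (Sf9-expressed) incubated 1 h with S-adenosylmethionine in 1× TBS pH 8.0 with 0.05% Tween20, on wells precoated with histone H4 peptide. Compounds came from 25 mM DMSO stocks diluted in water. Detection used a primary antibody to symmetric-dimethyl R3 of H4 (1 h), then HRP secondary and chemiluminescence. Mean of duplicates with SD.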

Compound | Activity (LAPC4) | residual activity [1] [%] | Activity (VCaP [2]) | also measured
O=C(O)/C=C/c1cccc(N2CCCN(c3cccc(/C=C/C(=O)O)n3)C2=O)n1 | inactive | 48.7 | inactive | 
O=C(O)/C=C/c1ccc(N2CCCN(c3ccc(/C=C/C(=O)O)cc3)C2=O)cc1 | inactive | 56.4 | inactive | 
COc1ccc2c3c(cccc13)C(=O)N(C)C2=O | inactive | 46.2 | inactive | IC50 [3]: 16.3 µM
O=C(O)CCCCCNC(=O)NCCCCCC(=O)O | inactive | 46.2 | inactive | inhibition (VCaP [4]): inactive; inhibition [5]: Dose-dependent effect; inhibition [6]: Dose-dependent effect; inhibition [7]: inactive; inhibition (VCaP [8]): inactive; IC50 [3]: 6.1 µM
O=C(O)/C=C/c1ccc(N2CCN(c3ccc(/C=C/C(=O)O)cc3)C2=O)cc1 | inactive | 35.9 | inactive | 
O=C(NCc1cccc(C(=O)O)c1)NCc1cccc(C(=O)O)c1 | inactive | 56.4 | inactive | 
O=C(Nc1ccc2c(O)cc(S(=O)(=O)O)cc2c1)Nc1ccc2c(O)cc(S(=O)(=O)O)cc2c1 | inactive |  | inactive | 
O=C(Nc1ccc2ccc(S(=O)(=O)Nc3ccc4c(c3)OCCO4)cc2c1)Nc1ccc2ccc(S(=O)(=O)Nc3ccc4c(c3)OCCO4)cc2c1 |  | 71.8 |  | IC50 (LAPC4): 1.5 µM
O=C(O)/C=C/c1cccc(N2CCN(c3cccc(/C=C/C(=O)O)c3)C2=O)c1 | inactive | 61.5 | inactive | 
O=C(NCCc1cccc(C(=O)O)c1)NCCc1cccc(C(=O)O)c1 | inactive | 15.4 | inactive | inhibition [9]: Active
O=C(Nc1ccc2ccc(S(=O)(=O)Nc3ccc(Oc4ccccc4)cc3)cc2c1)Nc1ccc2ccc(S(=O)(=O)Nc3ccc(Oc4ccccc4)cc3)cc2c1 |  | 38.5 |  | IC50 (LAPC4): 8.6 µM
O=C(O)/C=C/c1cccc(N2CCN(c3cccc(/C=C/C(=O)O)n3)C2=O)n1 | inactive | 10.3 | inactive | inhibition [9]: Active
O=C(O)/C=C/c1cccc(NC(=O)Nc2cccc(/C=C/C(=O)O)c2)c1 | inactive | 92.3 | inactive | 
O=C(O)/C=C/c1cccc(N2CCCN(c3cccc(/C=C/C(=O)O)c3)C2=O)c1 | inactive | 74.4 | inactive | 
